Consider 65 compounds from PubChem BioAssay AID540322 (Johns Hopkins Ion Channel Center, 2011).

In general, IC50 refers to the point on the concentration scale where inhibition reaches its midpoint.

Molecules are shown by their SMILES.

This test has as its target Potassium channel subfamily K member 9 (Homo sapiens) (UniProt Q9NPC2). The test can be described thus: concentration-dependent TASK-3 (KCNK9) blockade – HEK293 cells, thallium flux, round II, SAR follow-up (AID 540322). To be noted: HEK293-KCNK9, FluxOR thallium flux fluorescence. In a few lines:
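schedule = 90 min dye loading, 20 min compound pre-incubation, room temperature | system = HEK293 cells stably expressing the KCNK9 potassium channel | compound dosing = multi-concentration series | measure = IC50 from normalized fluorescence change | repeats = replicate concentration-response data per compound | detection = FluxOR thallium-sensitive dye fluorescence, 110 s kinetic read post-stimulus | also added = K2SO4 plus Tl2SO4 stimulus (5x stock)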

Potassium channel subfamily K member 9 (Homo sapiens), sequence (Q9NPC2 whole entry, looked up): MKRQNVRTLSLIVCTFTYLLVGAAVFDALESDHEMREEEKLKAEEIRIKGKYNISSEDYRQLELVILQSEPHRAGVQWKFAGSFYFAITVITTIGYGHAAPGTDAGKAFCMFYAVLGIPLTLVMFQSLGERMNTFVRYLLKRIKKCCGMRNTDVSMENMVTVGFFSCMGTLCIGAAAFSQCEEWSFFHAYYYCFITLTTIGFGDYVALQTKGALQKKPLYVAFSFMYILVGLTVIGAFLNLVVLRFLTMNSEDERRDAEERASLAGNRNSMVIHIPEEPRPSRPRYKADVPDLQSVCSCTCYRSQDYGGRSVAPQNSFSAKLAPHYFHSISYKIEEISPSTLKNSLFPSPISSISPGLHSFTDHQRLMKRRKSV

For `Cc1cccc(C(=O)Nc2cccc(NC(=O)c3cccc(C)c3)c2)c1`, the IC50 is 990 nM.

As to `COc1ccccc1C(=O)Nc1cccc(NC(=O)c2ccccc2C)c1`, the IC50 was 3490 nM.

For `CCOc1ccccc1NC(=O)c1cccc(NC(=O)C2CCCCC2)c1`, the IC50 was 1300 nM.

In the case of `COc1ccccc1NC(=O)c1cccc(NC(=O)c2ccccc2C(F)(F)F)c1`, the IC50 was 1320 nM.

For the compound `COc1ccccc1-c1n[nH]c(=S)n1C(C)C1CC2CCC1C2` (stereo not given), the IC50 was 840 nM.

As for `COc1ccccc1NC(=O)c1cccc(NC(=O)c2ccccc2)c1`, the IC50 is 1410 nM.

In the case of `O=C(Nc1cccc(NC(=O)C2CCCCC2)c1)c1ccccc1`, the IC50 was 8000 nM.

`CC(C1CC2CCC1C2)n1c(-c2cccc(Cl)c2)n[nH]c1=S` (stereo not given): the IC50 is 440 nM.

For `Cc1cccc(C(=O)Nc2cccc(NC(=O)c3ccccc3OC(F)(F)F)c2)c1`, the IC50 was 1050 nM.

For `CCOc1ccccc1NC(=O)c1cccc(NC(=O)c2ccccc2Cl)c1`, the IC50 is 2630 nM.

Turning to `COc1ccccc1C(=O)Nc1cccc(NC(=O)c2ccccc2OC)c1`, the IC50 is 3620 nM.

`Cc1cccc(C(=O)Nc2cccc(NC(=O)c3cccc(Cl)c3)c2)c1`: the IC50 is 13400 nM.

With `CCOc1cccc(NC(=O)c2cccc(NC(=O)C3CCCC3)c2)c1`, the IC50 is 4070 nM.

Consider `COc1ccc(-c2n[nH]c(=S)n2C(C)C2CC3CCC2C3)cc1` (stereo not given), for which the IC50 was 1730 nM.

Take `COc1ccccc1C(=O)Nc1cccc(NC(=O)c2ccccc2C(C)C)c1`: the IC50 was 740 nM.

As for `COc1cccc(-c2n[nH]c(=S)n2C(C)C2CC3CCC2C3)c1` (stereo not given), the half-inhibitory concentration (IC50) was 210 nM.

On to `COc1ccccc1C(=O)Nc1cccc(NC(=O)c2ccccc2)c1`, for which the IC50 is 1740 nM.

Take `CCOc1ccccc1NC(=O)c1cccc(NC(=O)C2CCCC2)c1`: the IC50 is 1840 nM.

Turning to `Cc1cccc(C(=O)Nc2cccc(NC(=O)c3ccccc3)c2)c1`, the IC50 was 1820 nM.

Take `Cc1cccc(C(=O)Nc2cccc(NC(=O)c3ccccc3C)c2)c1`: the IC50 was 940 nM.

For the compound `COc1ccccc1C(=O)Nc1cccc(NC(=O)c2ccccc2OC(F)(F)F)c1`, the IC50 was 1170 nM.

Regarding `Cc1cccc(C(=O)Nc2cccc(NC(=O)C3CCCCC3)c2)c1`, the IC50 was 11900 nM.

With `CC(C1CC2CCC1C2)n1c(-c2ccsc2)n[nH]c1=S` (stereo not given), the IC50 was 1000 nM.

As to `CCOc1ccccc1NC(=O)c1cccc(NC(=O)c2ccccc2OC)c1`, the IC50 is 1180 nM.

As to `CCOc1ccccc1NC(=O)c1cccc(NC(=O)c2ccccc2C)c1`, the IC50 was 4290 nM.

For `COc1cccc(C(=O)Nc2cccc(NC(=O)c3cccc(C)c3)c2)c1`, the IC50 is 29300 nM.

`CCOc1ccccc1NC(=O)c1cccc(NC(=O)c2cccc(OC)c2)c1`: the IC50 was 2330 nM.

In the case of `CCOc1ccccc1NC(=O)c1cccc(NC(=O)CC2CCCC2)c1`, the IC50 is 4170 nM.

Turning to `CCOc1ccccc1NC(=O)c1cccc(NC(=O)C2CC2)c1`, the IC50 is 10200 nM.

On to `COc1ccccc1C(=O)Nc1cccc(NC(=O)c2cccc(C)c2)c1`, for which the IC50 was 2720 nM.

For `Cc1ccccc1-c1n[nH]c(=S)n1C(C)C1CC2CCC1C2` (stereo not given), the IC50 is 720 nM.

For the compound `CCOc1ccccc1NC(=O)c1cccc(NC(=O)c2cccc(Cl)c2)c1`, the IC50 is 1840 nM.

As to `Cc1cccc(C(=O)Nc2cccc(NC(=O)c3ccccc3OCC(C)C)c2)c1`, the IC50 is 3390 nM.

Turning to `Cc1cccc(C(=O)Nc2cccc(NC(=O)c3cccs3)c2)c1`, the IC50 is 6850 nM.

As for `COc1ccccc1NC(=O)c1cccc(NC(=O)c2ccccc2OC)c1`, the IC50 was 3020 nM.

As for `O=C(Nc1cccc(NC(=O)c2ccccn2)c1)c1ccccc1`, the IC50 was 5370 nM.

As to `CCOc1ccccc1C(=O)Nc1cccc(NC(=O)C2CCCC2)c1`, the IC50 was 1110 nM.

`CCOc1ccccc1C(=O)Nc1cccc(NC(=O)c2ccccc2C(F)(F)F)c1`: the IC50 is 1040 nM.

`Cc1cccc(C(=O)Nc2cccc(NC(=O)c3ccccc3C(F)(F)F)c2)c1`: the IC50 was 12900 nM.

For `CCOc1ccccc1C(=O)Nc1cccc(NC(=O)c2ccccc2OC)c1`, the IC50 is 1980 nM.

With `CCOc1ccccc1NC(=O)c1cccc(NC(=O)c2ccccc2C(F)(F)F)c1`, the IC50 was 320 nM.

For the compound `Cc1ccccc1C(=O)Nc1cccc(NC(=O)c2ccccc2)c1`, the IC50 was 6480 nM.

As to `CCOc1ccccc1NC(=O)c1cccc(NC(=O)c2ccccc2)c1`, the IC50 was 1430 nM.

Regarding `CCOc1ccccc1NC(=O)c1cccc(NC(=O)c2cccc(C(F)(F)F)c2)c1`, the IC50 is 1380 nM.

Turning to `CC(C1CC2CCC1C2)n1c(-c2ccccc2)n[nH]c1=S` (stereo not given), the IC50 is 520 nM.

As to `CCOc1ccccc1NC(=O)c1cccc(NC(=O)C(C)(C)C)c1`, the IC50 was 30600 nM.

As for `Cc1cccc(C(=O)Nc2cccc(NC(=O)c3ccccc3Cl)c2)c1`, the IC50 is 19800 nM.

Turning to `COc1ccccc1NC(=O)c1cccc(NC(=O)CC2CCCC2)c1`, the IC50 was 2630 nM.

In the case of `CC(C1CC2CCC1C2)n1c(C2CCOC2)n[nH]c1=S` (stereo not given), the IC50 was 10300 nM.

Consider `CCOc1ccccc1NC(=O)c1cccc(NC(=O)c2cccc(C)c2)c1`, for which the IC50 was 290 nM.

For `CCOc1ccccc1C(=O)Nc1cccc(NC(=O)c2cccc(C)c2)c1`, the IC50 is 570 nM.

As for `CC(C1CC2CCC1C2)n1c(-c2ccoc2)n[nH]c1=S` (stereo not given), the IC50 is 4250 nM.

Regarding `Cc1cccc(C(=O)Nc2cccc(NC(=O)c3ccco3)c2)c1`, the IC50 was 1670 nM.

As for `COc1cccc(OC)c1C(=O)Nc1cccc(NC(=O)c2cccc(C)c2)c1`, the IC50 was 19200 nM.

Regarding `COc1ccccc1NC(=O)c1cccc(NC(=O)C2CCCCC2)c1`, the IC50 was 2160 nM.

On to `CCOc1ccccc1NC(=O)c1cccc(NC(=O)CC2CCCCC2)c1`, for which the IC50 was 1920 nM.

As to `COc1ccccc1NC(=O)c1cccc(NC(=O)C2CCCC2)c1`, the IC50 was 1550 nM.

On to `O=C(Nc1ccccc1Cl)c1cccc(NC(=O)C2CCCC2)c1`, for which the IC50 is 5780 nM.

For the compound `O=C(Nc1cccc(NC(=O)c2ccccc2C(F)(F)F)c1)c1ccccc1`, the IC50 is 7210 nM.

Consider `CCOc1ccccc1NC(=O)c1cccc(NC(=O)c2ccccc2OC(F)(F)F)c1`, for which the IC50 is 800 nM.

For `CC(C1CC2CCC1C2)n1c(-c2ccccc2Cl)n[nH]c1=S` (stereo not given), the IC50 is 470 nM.

In the case of `CC(C1CC2CCC1C2)n1c(-c2ccco2)n[nH]c1=S` (stereo not given), the IC50 was 320 nM.

In the case of `Cc1cccc(C(=O)Nc2cccc(NC(=O)c3ccccc3C(C)C)c2)c1`, the IC50 was 2390 nM.

Turning to `COc1cccc(C(=O)Nc2cccc(NC(=O)c3ccccc3)c2)c1`, the IC50 is 25900 nM.

As to `CCOc1ccccc1NC(=O)c1cccc(NC(=O)c2ccc(C)cc2)c1`, the IC50 is 14700 nM.
